# Bioassay records (PubChem BioAssay)
# M4 antag = human M4 muscarinic receptor antagonists, primary screen, CHO cells, Fluo-8 calcium fluorescence; inhibition, % at 3 µM; 360,000 compounds, 0.73% hits; AID 624125, 2012; CHO-hM4 cells, ACh EC80;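 active = inhibition above its plate's cutoff, the mean inhibition of sample wells plus 3 SD, cut at about 27% in these data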;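 also: 0% = acetylcholine EC80 with DMSO and 100% = DMSO without agonist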
# CHRM5 antagonist = human M5 muscarinic receptor antagonists, primary screen, CHO cells, Fluo-8 calcium fluorescence; Muscarinic acetylcholine receptor M5 (Homo sapiens), P08912; CHO-hM5 cells, ACh EC80; inhibition, % at 3 µM; 360,000 compounds, 0.59% hits; AID 624040, 2012;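 active = inhibition above a per-plate cutoff, the mean of that plate's test compounds plus 3 SD, cut at about 27% in these data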;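 also: 0% = acetylcholine EC80 with DMSO and 100% = DMSO without agonist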
# Target sequence (P08912 whole entry, looked up): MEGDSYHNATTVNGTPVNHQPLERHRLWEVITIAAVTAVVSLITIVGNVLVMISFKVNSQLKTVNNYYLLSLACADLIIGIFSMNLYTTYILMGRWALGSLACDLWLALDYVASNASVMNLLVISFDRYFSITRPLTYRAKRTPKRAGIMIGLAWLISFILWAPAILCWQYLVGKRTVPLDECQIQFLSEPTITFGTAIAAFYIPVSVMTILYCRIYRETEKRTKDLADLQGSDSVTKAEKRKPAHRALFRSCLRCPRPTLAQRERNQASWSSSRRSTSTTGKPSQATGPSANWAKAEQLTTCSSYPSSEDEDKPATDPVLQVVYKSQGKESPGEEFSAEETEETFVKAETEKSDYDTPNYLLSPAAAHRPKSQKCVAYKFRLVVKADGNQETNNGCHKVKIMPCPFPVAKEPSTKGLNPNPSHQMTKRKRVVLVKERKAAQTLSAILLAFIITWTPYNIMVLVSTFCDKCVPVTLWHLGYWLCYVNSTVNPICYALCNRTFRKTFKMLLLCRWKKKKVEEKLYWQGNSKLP
# M5 PAM = human M5 muscarinic receptor positive allosteric modulators, primary screen, CHO-K1 cells, Fluo-8 calcium fluorescence; Muscarinic acetylcholine receptor M5 (Homo sapiens), P08912; CHO-K1 hM5, ACh EC20 PAM; 0% = ACh EC20, 100% = ACh EC100; activation, % at 3 µM; 360,000 compounds, 0.3% hits;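 active = activation above the run cutoff, the mean activation of all test compounds plus 3 SD, cut at about 18% in these data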
#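 Assay system – human M5 receptor in CHO-K1 cells · Read-out – % activation, ACh-normalized · Technique – Fluo-8 calcium fluorescence · Dosing – single-point, 3 µM nominal · Incubation – Fluo-8 loading 80 min at 37 °C plus 30 min room temperature · Repeats – singlicate, one well per test compound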
# CHRM5 agonist = human M5 muscarinic receptor agonists, primary screen, CHO-K1 cells, Fluo-8 calcium fluorescence; CHO-K1 hM5 cells; 0% DMSO wells, 100% maximal acetylcholine response; 360,000 compounds, 0.19% hits; activation, % at 3 µM;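 active = activation above the run's mean over test compounds plus 3 SD, cut at about 23% in these data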;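 also: signal is peak over basal fluorescence ratio across the kinetic read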
# CHRM4 agonist = human M4 muscarinic receptor agonists, primary screen, CHO-K1 cells, Fluo-8 calcium fluorescence. CHO-K1 hM4/Gqi5; vehicle 0%, full acetylcholine response 100%. 360,000 compounds, 0.14% hits. Muscarinic acetylcholine receptor M4 (Homo sapiens), P08173. activation, % at 3 µM;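 active = activation above the run mean over all test wells plus 3 SD, cut at about 32% in these data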;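 also: peak over basal fluorescence ratio per well then scaled between controls; 0% = DMSO wells and 100% = acetylcholine at EC100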
# M4 PAM = human M4 muscarinic receptor positive allosteric modulators, primary screen, CHO-K1 cells, Fluo-8 calcium fluorescence; AID 624126, 2012; CHO-K1 hM4/Gqi5, ACh EC20; 0% = ACh EC20, 100% = maximal ACh; activation, % at 3 µM; 360,000 compounds, 0.4% hits; Muscarinic acetylcholine receptor M4 (Homo sapiens), P08173;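 active = activation above its plate's cutoff, the mean activation of sample wells plus 3 SD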
# Numbers without * were called inactive. In the library only some 1.9% were active in any assay of this set; here they are far more common.
SMILES,M4 antag,CHRM5 antagonist,M5 PAM,CHRM5 agonist,CHRM4 agonist,M4 PAM
CC(C)(C)[C@H]1C=C(C(=O)N2CCN(Cc3ccc4c(c3)OCO4)CC2)O[C@@H](OCCCCO)C1,-2.2,-24.0,20.1*,5.0,1.3,3.9
Cc1ccc(NC(=O)COC(=O)CCC(=O)c2cccs2)cc1S(=O)(=O)N1CCOCC1,31.5*,-3.0,9.2,-0.6,12.5,20.5
CCOc1cccc(C2C(C(=O)c3cccs3)=C(O)C(=O)N2Cc2cccnc2)c1 (stereo not drawn),-1.5,18.1,28.7*,7.2,1.4,11.5
CC(C)CC(=O)Nc1ccc(S(=O)(=O)N2CCCC2)cc1,8.9,28.2*,-3.4,-5.0,0.7,-6.0
Cc1ccc(NC(=O)OCCN2CCN(S(=O)(=O)c3ccc(C)cc3)CCC2=O)cc1,-6.2,-3.6,-0.1,5.5,6.6,4.8
CCC(=O)N1CCN(c2ccccc2NC(=O)COc2cc(C)ccc2C(C)C)CC1,15.8,27.2*,-14.5,0.0,6.5,-29.2
CCN(CC(=O)NCc1ccc(Cl)cc1)C(=O)c1sccc1C,10.1,6.2,8.9,-1.3,-0.4,1.1
O=C1N=C(N2CCN(c3ccccc3)CC2)S/C1=C/c1cccs1,-3.1,27.4*,-10.6,-2.7,2.9,-3.7
CC(C)c1ccc2c(c1)C(N1CCN(C)CC1)Cc1cccnc1S2 (stereo not drawn),-10.7,5.1,-12.7,-19.6,0.7,-3.5
CC1CCC(CN2C(Nc3ccccc3)=NC[C@@H]2Cc2ccccc2)CC1 (stereo partly drawn),8.5,-4.1,-6.2,0.3,8.6,-3.8
Cc1ccc(C(=O)c2c(C)oc3c2C(=O)C(=O)c2ccccc2-3)cc1,7.4,12.5,-7.9,-4.5,6.3,-7.3
Nc1cc(=O)[nH]c(SCC(=O)Nc2cccnc2Cl)n1,-25.9,10.2,-7.4,-3.3,3.5,21.7*
C#CCOCCOCCOCCNc1nc(N2CCN(C(=O)CCCCCCCCCCNC(=O)[C@@H](CCSC)n3cc(CCO)nn3)CC2)nc(N2CCN(C(=O)CCCCCCCCCCNC(=O)[C@@H]([C@H](C)O)n3cc(C)nn3)CC2)n1,11.8,27.3*,-7.9,2.3,2.6,-5.2
COC(=O)c1cnn(-c2ccccc2)c1C(OC)OC,-11.1,-12.2,22.1*,7.1,1.6,8.3
O=C1c2ccccc2[C@@H]2C[C@H](NC34CC5CC(CC(C5)C3)C4)[C@@H](O)CCN12,-6.0,-4.4,0.1,-2.5,0.6,-8.6
CCCCNC(=O)Cn1cnc2sc(C)c(S(=O)(=O)N3CCN(c4ccccc4OC)CC3)c2c1=O,-19.2,-4.1,2.6,1.3,1.8,3.6
Cc1c(NC(=O)CN2CCC(C(N)=O)CC2)cccc1[N+](=O)[O-],3.2,-2.6,21.2*,2.8,1.8,-1.7
O=C(Nc1ncc([N+](=O)[O-])s1)c1ccccc1Br,2.0,16.3,-21.3,6.9,12.4,-9.2
COc1cccc(CNC(=O)CCC2CCCN(c3cc(C)nc(N4CCCC4)n3)C2)c1 (stereo not drawn),28.4*,6.6,2.5,-9.2,0.2,-23.1
Cc1cccc(-n2ncc3c(N4CCOCC4)ncnc32)c1,-10.6,-3.9,-0.5,3.1,6.4,7.0
CCCCN1CCc2c(c3ccccc3n2Cc2ccccc2)C1,-12.0,3.8,-15.2,-4.9,2.5,-9.0
Cc1cccc2cc(CN(CC3CCCO3)C(=O)NC3CCCCC3)c(=O)[nH]c12 (stereo not drawn),13.8,1.9,-2.7,-1.0,1.1,-4.4
Fc1ccc(C2=CC(c3ccco3)n3ncnc3N2)cc1 (stereo not drawn),2.1,6.6,-7.7,1.7,2.4,-0.6
CCCCCCCCCCCCN1[C@@H](CC(C)=O)c2cc(F)ccc2S1(=O)=O,-8.7,-0.1,-1.0,-0.5,1.5,7.7
O=C(NCCO)C(=O)Nc1cc2c3c(c1)CC(=O)N3CCC2,1.3,1.5,8.4,-4.1,-0.7,14.3*
SMILES,M4 antag,CHRM5 antagonist,M5 PAM,CHRM5 agonist,CHRM4 agonist,M4 PAM
C/C(=N\NC(=O)c1cccc(Cl)c1)C1C(=O)c2ccccc2C1=O,-4.0,10.9,-9.9,4.5,6.7,-4.3
COc1ccc(NC(=O)C2CCN(c3nc(-c4ccc(OC)cc4)no3)CC2)cc1,-5.0,-2.5,-0.4,0.8,1.6,-1.4
COc1cccc(Nc2ncccc2C(=O)Nc2ccccc2)c1,-3.5,5.4,18.9*,-8.4,0.9,-1.7
CCCC(C)C(=O)Nc1ccc(S(N)(=O)=O)cc1 (stereo not drawn),-6.7,-9.0,8.5,-3.5,0.7,22.6*
CSc1ccccc1C(=O)OCC(=O)Nc1c(C)n(C)n(-c2ccccc2)c1=O,-5.1,-6.7,2.8,0.1,4.8,-5.3
O=C(O)c1ccc(-c2ccc(/C=N/Nc3ccc([N+](=O)[O-])cc3)o2)cc1,19.0,27.6*,-13.1,55.5*,24.4,-14.1
CCOC(=O)c1cc(-c2ccc3c(c2)OCCO3)n[nH]1,-16.8,-13.2,13.7,6.0,-1.0,27.2*
Cc1ccc2[nH]c(=O)c3cc(C(=O)N(C)c4ccccc4C)sc3c2c1,7.7,8.2,5.5,-4.0,0.3,2.6
NC(=O)c1c(NC(=O)Cn2cnc([N+](=O)[O-])n2)sc2c1CCCC2,27.7*,15.2,-4.4,-1.3,3.5,3.1
O=[N+]([O-])c1ccc(Nc2cccc(F)c2)nc1,-9.0,7.5,-10.6,-1.7,5.8,-2.7
COc1ccc(NC(=O)C2CCC(C)(C(=O)O)C2(C)C)cc1 (stereo not drawn),27.6*,-9.2,-1.0,-1.5,0.5,1.8
Cc1cc(C)n(-c2nc(Nc3ccccc3)nc(-n3nc(C)cc3C)n2)n1,17.4,-5.1,4.5,1.1,-0.5,1.1
COc1ccc(Cc2nnc(NC(=O)CSc3ccccc3)s2)cc1,5.1,2.1,1.3,5.0,3.3,4.6
Cc1ccc(C)c(-c2nnc(OCC(=O)Nc3cc(C)on3)c3ccccc23)c1,-1.0,-4.6,8.3,2.4,0.0,16.2*
CC(=O)Nc1cccc(C(=O)/C=C/c2ccc(N(C)C)cc2)c1,38.9*,34.4*,-21.2,73.6*,67.9*,-21.7
CC(=O)OCc1c(C(F)(F)F)nn(C)c1SCc1ccc(Cl)cc1,56.0*,9.9,-21.0,-7.5,-3.1,-23.9
O=C(O)C1C2CCC(O2)C1C(=O)Nc1ccc(F)cc1 (stereo not drawn),0.1,35.5*,-13.5,-3.7,2.9,8.5
O=C(Cc1cc(=O)[nH][nH]1)N/N=C/c1c(Cl)cccc1Cl,2.9,-1.2,0.2,0.3,0.9,-4.2
CCN(CC)CCCOC(=O)C(c1ccccc1)c1ccccc1,91.2*,98.2*,-23.8,-5.9,2.1,-14.7
